Bioassay records from PubChem.
RGS4 act: RGS4 potentiators or activators, primary screen, cell-based, HEK293 M3R inducible RGS4, calcium flux; carbachol calcium flux Fluo4; stronger effect = lower value; B-score at 10 µM; 310,000 tested, 0.92% active; AID 463111, 2010;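 active = B-score of the integrated calcium signal more than 4 SD below the library mean, with starting fluorescence not abnormally high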;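 also: negative B-score means reduced calcium response which marks RGS4 activation or potentiation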
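System – HEK293 FlpIn-TREx cells, stable M3R, doxycycline-inducible RGS4 · Reagent – ECmax carbachol challenge · Times – compound preincubation 20 min at room temperature before agonist · Technique – Fluo4 fluorescence kinetic imaging of calcium · Measure – B score of integrated Fluo4 ratio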
MrgX1 agonist: agonists of human MrgX1 receptor, primary screen, HEK293 cells, Fluo-4 calcium flux | Fluo-4 calcium fluorescence, agonist mode; stronger effect = higher value | B-score at 10 µM | 310,000 tested, 0.44% active;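 active = calcium response B-score plate-corrected fluorescence ratio at least 3 library SD, with starting fluorescence B-score inside 5 SD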
Target sequence (Q96LB2 whole entry, looked up): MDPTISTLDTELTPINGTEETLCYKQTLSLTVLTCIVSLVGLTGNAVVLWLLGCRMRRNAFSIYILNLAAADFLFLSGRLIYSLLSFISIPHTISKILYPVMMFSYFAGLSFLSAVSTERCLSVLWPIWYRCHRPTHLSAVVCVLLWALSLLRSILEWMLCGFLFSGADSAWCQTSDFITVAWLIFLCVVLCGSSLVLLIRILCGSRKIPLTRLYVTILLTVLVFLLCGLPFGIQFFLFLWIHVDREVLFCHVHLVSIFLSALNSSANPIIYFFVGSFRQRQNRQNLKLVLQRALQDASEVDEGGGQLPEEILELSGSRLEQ
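Test system: HEK293 cells stably expressing human MrgX1 receptor; amount: 15,000 cells per well; doses: compound delivered in addition one of three; times: overnight plating before 1 h dye loading; detection: Fluo-4 NW calcium-flux fluorescence, kinetic read; read-out basis: B-scored fluorescence response ratio; controls: positive and negative controls per plate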
MrgX1 allo act: positive allosteric modulators of MrgX1, primary screen, HEK293 cells, Fluo-4 calcium flux | FDSS; stronger effect = higher value | Mas-related G-protein coupled receptor member X1 (Homo sapiens), Q96LB2 | B-score at 10 µM | 310,000 tested, 0.63% active;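 active = plate-corrected calcium response at least 3 library SD above typical, normal starting fluorescence, not activating the receptor alone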;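 also: compound read alongside a low EC10 to EC30 dose of BAM8-22 agonist; peak minus trough fluorescence over baseline measured at the second addition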
RGS4 inh: RGS4 inhibitors, primary screen, cell-based, HEK293 M3R inducible RGS4, calcium flux. B-score at 10 µM. AID 463165, 2010. 310,000 tested, 0.45% active. Fluo-4 calcium flux; stronger effect = higher value; triggered by carbachol at its EC20. Regulator of G-protein signaling 4 (Homo sapiens), P49798;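 active = B-score, a plate-corrected calcium signal, over three deviations above library mean, with baseline fluorescence within five deviations of library mean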;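 also: RGS4 expression induced by doxycycline in cells with stable M3 receptor; B-score is computed from the integrated fluorescence ratio over baseline after carbachol; higher B-score means a larger calcium signal and so more RGS4 inhibition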
MrgX1 antag: antagonists of human MrgX1 receptor, primary screen, HEK293 cells, Fluo-4 calcium flux | Mas-related G-protein coupled receptor member X1 (Homo sapiens), Q96LB2 | BAM8-22 antagonism; stronger effect = lower value | B-score at 10 µM | 310,000 tested, 1.3% active | AID 588676, 2011;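 active = calcium-response B-score plate-corrected more than 3 library SD below zero, starting fluorescence within 5 deviations, no agonist response on first addition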;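 also: peak minus trough fluorescence over baseline after final BAM8-22 challenge near maximal dose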
RGS4 act valid: reduced carbachol calcium response, RGS4-induced M3R cells, confirmation, RGS4 activator project, cell-based, HEK293 M3R/RGS4 inducible, calcium flux, duplicate; shares compounds with RGS4 act; carbachol calcium flux Fluo4; inhibition, % at 10 µM; 1,100 tested, 89% active; AID 602282, 2012;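 active = inhibition above 3 SD of the buffer control wells, cut at about 41% in these data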;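 also: signal is the integrated peak-minus-minimum Fluo4 fluorescence over baseline ratio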
M3R Ca counter: activity in cells without induced RGS4 expression; shares compounds with RGS4 act; HEK293 M3R non-induced RGS4, Fluo4 calcium flux; after carbachol challenge at its EC90; inhibition, % at 10 µM; 1,100 tested, 82% active;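 active = inhibition exceeding 3 SD of buffer-only control wells, cut at about 26% in these data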;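 also: percent drop in integrated peak-minus-baseline over baseline Fluo4 ratio after carbachol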
* marks the source's active call; other numbers are inactive results; i = inactive; · = no result given. This is a sample that favours compounds with a hit; in the whole collection about 3.5% have one here.

SMILES | RGS4 act | MrgX1 agonist | MrgX1 allo act | RGS4 inh | MrgX1 antag | RGS4 act valid | M3R Ca counter
COC(=O)c1ccc(CN2CCC(CO)(Cc3ccccc3Cl)CC2)cc1 | -7.8* | i | i | i | i | 92* | 60*
N#C/C(=C(/O)CCl)c1nc2c(s1)CCc1ccccc1-2 | i | i | i | i | i | · | ·
O=C(c1c(F)cccc1F)N1CCCC(c2nc(-c3ccc(F)cc3)no2)C1 (configuration not stated) | i | i | i | i | i | · | ·
CCOc1ccc(S(=O)(=O)N2CCC(C(=O)NC3CCCC3)CC2)cc1 | i | i | i | i | i | · | ·
CCN1CCN(c2ncnc3scc(-c4ccc(C)c(C)c4)c23)CC1 | -9.2* | i | i | i | i | 92* | 87*
Cc1ccc(C)c(OCC(=O)N2CCc3ccccc3C2)c1 | -7.7* | i | i | i | i | 56* | 84*
O=C(/C=C/Nc1ccc(F)c(F)c1)c1cccs1 | i | i | i | i | i | · | ·
CC(C)(C)N(Cc1ccccc1)C(=O)c1ccc2c(c1)OCCO2 | -9.2* | i | i | i | i | 92* | 54*
CCOc1ccc2oc(C(=O)N3CCN(c4ccccc4OCC)CC3)c(C)c2c1 | -10* | i | i | i | i | 92* | 79*
Cc1ccc(CCC(=O)NCc2ccccc2)o1 | -7.8* | i | i | i | i | 0 | 0
CN(CC(=O)Nc1ccccc1Sc1ccccc1)C1CCCCC1 | -8.2* | i | i | i | i | 94* | 89*
Cc1cc(C)n(CC(O)Cn2c3ccccc3c3ccccc32)n1 (configuration not stated) | i | i | i | i | i | · | ·
COc1ccc(NC(C)=O)cc1NC(C)C(=O)Nc1cccc2ccccc12 (configuration not stated) | i | i | i | i | i | · | ·
COc1ccc(/C=C/CN2CCCC(CCC(=O)NCc3ccc(F)c(F)c3)C2)cc1 (configuration not stated) | -7.8* | i | i | i | i | 92* | 87*
CC(=O)c1cccc(CN2CCC(C(=O)Nc3ccc(-c4cccc(C)c4)cc3)CC2)c1 | i | i | i | i | i | · | ·
CN(C)C(=O)CSc1nnc(-c2cc(-c3cccs3)nc3ccccc23)o1 | -8.3* | i | i | i | i | 76* | 45*
Cc1cccc(NS(=O)(=O)c2ccc(C3CCCCC3)cc2)c1 | -8.8* | i | i | i | i | 94* | 92*
COC(=O)C1=CN(C2CC2)C=C(C(=O)OC)C1c1ccc(C(=O)OC)cc1 | i | i | i | i | i | · | ·
CC(C)(C)C(O)(CC#CCN1CCCC1)c1ccccc1 (configuration not stated) | -9.4* | i | i | i | i | 76* | 31*
CN(CC(=O)Nc1cccc(F)c1)C(=O)c1cc(-c2cccs2)nn1-c1ccccc1 | -9.6* | i | i | i | i | 76* | 43*
COc1ccc(-c2cc(C(=O)N3CCN(c4cccc(C)c4C)CC3)c3ccccc3n2)cc1OC | -8.5* | i | i | i | i | 52* | 0
Cc1cc(-c2ccccc2)nc(N/N=C/c2ccccc2)n1 | i | i | i | i | i | · | ·
COc1ccc(-c2cnnc(N/N=C/c3ccc(O)cc3)n2)cc1 | i | i | i | i | i | · | ·
